Compounds with a hit are over-represented: about 11% of the library has one in this group of screens.
M1 ag = agonists of M1 muscarinic receptor; CHO-M1 cells, Fluo-4 calcium fluorescence, agonist mode; active compounds read high; B-score at 10 µM; actives 3% (n = 64,000);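 active = fluorescence rise, raw or as B-score row- and column-corrected plate score, outside the 99.7% band of its plate's samples, either direction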
S1P3 agonist = S1P3 (human) receptor agonism | Q99500 | S1P3 NFAT-BLA reporter cells, FRET ratio; relative to 1 µM S1P, basal subtracted | activation, % at 4.5 µM | actives 0.1% (n = 60,000) | AID 373;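 active = activation above the screen-wide mean plus 3 SD, cut at about 4.5% in these data, passing the limit was not always enough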
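material = human S1P3 NFAT-BLA reporter CHO cells | schedule = 4 h compound at 37 °C, 2 h substrate at RT | measured by = fluorescent BLA substrate, ex 405 nm, em 460/535 nm ratio | controls = 1 µM S1P reference | replication = primary once, confirmation triplicate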
S1P1 ag pot = agonists and agonism potentiators of human S1P1 receptor; AID 449; P21453; actives 0.57% (n = 56,000); activation, % at 9.5 µM; S1P1 CRE-bla cells, forskolin, beta-lactamase FRET, potentiator mode; S1P1 agonist co-added at EC20, 2 nM; 100% = saturating reference agonist, 0% = basal;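 active = activation above a cutoff set at the mean activation of all tested compounds plus 3 SD, cut at about 54% in these data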;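 also: forskolin at 4 µM as EC80 and the EC20 agonist is SEW2871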
Target sequence (P21453 whole entry, looked up): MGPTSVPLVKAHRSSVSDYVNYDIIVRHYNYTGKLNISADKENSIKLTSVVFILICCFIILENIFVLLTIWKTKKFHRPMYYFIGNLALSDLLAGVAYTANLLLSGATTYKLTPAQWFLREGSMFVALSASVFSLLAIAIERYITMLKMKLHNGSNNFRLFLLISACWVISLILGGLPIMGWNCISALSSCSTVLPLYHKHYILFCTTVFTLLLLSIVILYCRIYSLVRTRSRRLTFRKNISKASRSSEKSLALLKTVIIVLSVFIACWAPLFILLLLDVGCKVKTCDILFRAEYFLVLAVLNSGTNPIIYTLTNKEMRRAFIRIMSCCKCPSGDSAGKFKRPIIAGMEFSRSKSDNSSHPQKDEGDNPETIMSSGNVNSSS
M1 antag = antagonists of rat M1 muscarinic receptor. actives 3.4% (n = 64,000). CHO-M1 cells, Fluo-4 calcium, ACh EC80 antagonist mode; active compounds read low. P08482. AID 628. B-score at 10 µM;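 active = calcium fluorescence response, raw or row-and-column corrected B-score, differing from the plate sample mean either way at a set confidence level, mostly lower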
D1 mod = allosterically modulates the human D1 dopamine receptor. P21728. HEK293 D1, CRE-luciferase, dopamine EC30 potentiation; actives deviate in either direction. B-score at 10 µM. actives 5.9% (n = 58,000). AID 641;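 active = luminescence count or its row- and column-corrected plate score outside the 99.7% band of the plate's sample wells, on either side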
D1 mod confirm = confirmation of human D1 dopamine receptor allosteric modulators | shares compounds with D1 mod | HEK293 D1 CRE-luciferase, dopamine EC30 potentiation; active compounds read high | luminescence at 10 µM | actives 88% (n = 2,200);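 active = luminescence in either of two replicates above the same-plate mean plus 3 SD of the low-dose dopamine control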
D1 no dopamine = secondary test of D1 modulators: activity without dopamine | actives 0.8% (n = 1,900) | shares compounds with D1 mod | HEK293 D1 CRE-luciferase, luminescence, no dopamine; active compounds read high | luminescence at 10 µM; in the data active = luminescence above about 3900
Isoprot counter = isoproterenol response counter-screen activity for D1 modulators; shares compounds with D1 mod; HEK293 D1 CRE-luciferase, isoproterenol EC30 counter-screen; calls only at 10 µM; actives 63% (n = 2,200); AID 647;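 active = luminescence in either replicate above plate mean of wells with a partly effective reference agonist dose plus 3 SD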;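 also: isoproterenol raises cAMP through native beta-adrenoceptor Gs so signal bypasses D1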
Numbers stand for hits.

`N#CC1=C(N)OC2=C(C(=O)CCC2)C1CCc1ccccc1` (stereo not given) gave M1 ag inactive, S1P3 agonist inactive, S1P1 ag pot inactive, M1 antag inactive, D1 mod 6.39, D1 mod confirm 7756 and Isoprot counter inactive.
COC(=O)c1cccc(Nc2nc3ccccc3nc2C)c1 was read as M1 ag inactive, S1P3 agonist inactive, S1P1 ag pot inactive, M1 antag inactive, D1 mod 5.17, D1 mod confirm 9552, D1 no dopamine inactive and Isoprot counter active.
`CC(=O)N1CCN(CCN=CC2=C(O)CC(c3cccs3)CC2=O)CC1` (stereo not given) gave M1 ag inactive, S1P3 agonist inactive, S1P1 ag pot inactive, M1 antag inactive and D1 mod inactive.
Screening Nc1nc(CN2CCN(c3ccccn3)CC2)nc(Nc2ccc(Cl)cc2)n1 returned M1 ag inactive, S1P3 agonist inactive, S1P1 ag pot inactive, M1 antag inactive, D1 mod 4.3, D1 mod confirm 6700, D1 no dopamine inactive and Isoprot counter inactive.
Nc1nc(Nc2ccc(Cl)cc2Cl)nc(C(F)(F)F)n1 was read as M1 ag inactive, S1P3 agonist inactive, S1P1 ag pot inactive, M1 antag inactive, D1 mod 11, D1 mod confirm 13920 and Isoprot counter active.
For CSc1nncc(-c2ccc(F)c(F)c2)n1 the results were M1 ag inactive, S1P3 agonist inactive, S1P1 ag pot inactive, M1 antag inactive, D1 mod 4.42, D1 mod confirm 11748, D1 no dopamine inactive and Isoprot counter inactive.
`CCOC(=O)c1c(NS(C)(=O)=O)sc2c1CCC(C)C2` (stereo not given) gave M1 ag inactive, S1P3 agonist inactive, S1P1 ag pot inactive, M1 antag inactive, D1 mod 9.2, D1 mod confirm 13356, D1 no dopamine inactive and Isoprot counter active.
For COC(=O)C1=C(C)N(C)C(C)=C(C(=O)OC)C1c1ccccn1 the results were M1 ag inactive, S1P3 agonist inactive, S1P1 ag pot inactive, M1 antag inactive and D1 mod inactive.
For Cc1c(-c2ccc(F)cc2)nc(N)c(C#N)c1-c1ccco1 the results were M1 ag inactive, S1P3 agonist inactive, S1P1 ag pot inactive, M1 antag inactive, D1 mod 5.83, D1 mod confirm 8280 and Isoprot counter inactive.
CC(=O)c1ccc(N2CCCCCC2)c(F)c1 was read as M1 ag inactive, S1P3 agonist inactive, S1P1 ag pot inactive, M1 antag inactive, D1 mod 2.7, D1 mod confirm inactive, D1 no dopamine inactive and Isoprot counter inactive.
For COc1cc2nc3c4ccccc4n(CC#N)c3nc2cc1OC the results were M1 ag inactive, S1P3 agonist inactive, S1P1 ag pot inactive, M1 antag inactive and D1 mod inactive.
`CN(CCCNC(=O)C1CCN(S(=O)(=O)N2CCC3(CC2)OCCO3)CC1)Cc1ccccc1` gave M1 ag inactive, M1 antag inactive and D1 mod inactive.
For COc1cc(NS(=O)(=O)c2ccc(Br)cc2)c(OC)cc1NC(=O)c1ccco1 the results were M1 ag inactive, S1P3 agonist inactive, S1P1 ag pot inactive, M1 antag inactive and D1 mod inactive.
For CCN(CC)Cc1c(O)ccc2c(-c3ccccc3)cc(=O)oc12 the results were M1 ag inactive, S1P3 agonist inactive, S1P1 ag pot inactive, M1 antag inactive and D1 mod inactive.
CCOC(=O)c1[nH]c2ccc(OC)cc2c1NC(=O)CN1CCSCC1 was read as M1 ag inactive, S1P3 agonist inactive, S1P1 ag pot inactive, M1 antag inactive, D1 mod 2.3, D1 mod confirm 6220, D1 no dopamine inactive and Isoprot counter active.
COC(=O)/C=c1/sc2n(c1=O)CCN=2 was read as M1 ag inactive, S1P3 agonist inactive, S1P1 ag pot inactive, M1 antag inactive and D1 mod inactive.
For Cc1cc(NS(=O)(=O)Cc2ccccc2)no1 the results were M1 ag inactive, S1P3 agonist inactive, S1P1 ag pot inactive, M1 antag inactive and D1 mod inactive.
Screening N#Cc1c(N)nc(SCc2ccccc2)c(C#N)c1-c1ccco1 returned M1 ag inactive, S1P3 agonist inactive, S1P1 ag pot inactive, M1 antag inactive, D1 mod 4.25, D1 mod confirm 9744, D1 no dopamine inactive and Isoprot counter active.
`Cc1noc(C)c1CSc1nnc(-c2ccccc2)n1Cc1ccco1` gave M1 ag inactive, S1P3 agonist inactive, S1P1 ag pot inactive, M1 antag inactive, D1 mod 4.73, D1 mod confirm inactive, D1 no dopamine inactive and Isoprot counter inactive.
`O=C(Oc1ccc2ccc(=O)oc2c1)N1CCOCC1` gave M1 ag inactive, S1P3 agonist inactive, S1P1 ag pot inactive, M1 antag inactive, D1 mod 3.12, D1 mod confirm inactive, D1 no dopamine inactive and Isoprot counter inactive.
For COc1ccc(Nc2nc(N)nc(CSc3n[nH]c(-c4ccccc4)n3)n2)cc1 the results were M1 ag inactive, S1P3 agonist inactive, S1P1 ag pot inactive, M1 antag inactive, D1 mod 5.03, D1 mod confirm 6616, D1 no dopamine inactive and Isoprot counter active.
For O=C1COc2ccc(C(=O)c3ccccc3)cc2CN1 the results were M1 ag inactive, S1P3 agonist inactive, S1P1 ag pot inactive, M1 antag inactive, D1 mod 4.71, D1 mod confirm 5740, D1 no dopamine inactive and Isoprot counter inactive.
COc1ccc(NC(=O)c2cnc3ccccn3c2=O)c(OC)c1 was read as M1 ag inactive, S1P3 agonist inactive, S1P1 ag pot inactive and M1 antag inactive.
For Cc1ccc2nc(NCCO)nc(-c3ccccc3)c2c1 the results were M1 ag inactive, S1P3 agonist inactive, S1P1 ag pot inactive, M1 antag inactive, D1 mod 14, D1 mod confirm 19388 and Isoprot counter active.
`CCOc1ccccc1CNS(=O)(=O)c1ccc2[nH]c(=O)sc2c1` gave M1 ag inactive, S1P3 agonist inactive, S1P1 ag pot inactive, M1 antag inactive and D1 mod inactive.
Screening CC(=O)N1C(C(=O)O)CSC1c1ccc(C)cc1 (stereo not given) returned M1 ag inactive, S1P3 agonist inactive, S1P1 ag pot inactive and M1 antag inactive.
For Cc1ccccc1CN1CCN(CC(=O)NCc2ccc3c(c2)OCO3)C1=O the results were M1 ag inactive, M1 antag inactive and D1 mod inactive.

High-throughput results deposited in PubChem by several laboratories.
